These results are taken from ChEMBL document CHEMBL1125612, “Synthesis and biological activity of D3-trishomocubyl-4-amines” (J Med Chem, 1991).

Data set [1] relates to Mus musculus. Description: Anti-oxotremorine activity (anticholinergic property) and reduction of tremor in mice at a dose of 30 mg/kg. In kind it is functional. The method, boiled down:
(§1)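 Male CD-1 mice, food-deprived 18 h, with water ad libitum except during observation. Groups of 10 received oral treatment in 1% tragacanth at 10 mL/kg. Test agents were dosed at 100, 30 or 10 mg/kg; the reference standard or vehicle was given instead where used. Oxotremorine 0.4 mg/kg i.p. followed 30 min later. Tremor and salivation were each scored 0-3 at 10, 20 and 30 min, reported as mean score ± SEM.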

The species entered for data set [2] is Mus musculus. Description: Anticataleptic activity for reversing the reserpine-induced catalepsy in mice. In kind it is functional. In outline:
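Male CD-1 mice fasted 18 h, given reserpine 5 mg/kg i.p. 4 h before oral compound (1% tragacanth, 10 mL/kg; 100, 30, 10 mg/kg; groups of five).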

Data set [3] concerns Mus musculus. The data set can be described thus: Anti-oxotremorine activity (anticholinergic property) and reduction of salivation in mice at a dose of 30 mg/kg. In kind it is functional. The method, boiled down:
as §1

A short description of data set [4]: Acute toxicity in mice (24 hours). In kind it is organism-based. To be noted: mouse, in vivo.
The test system of data set [5] is Mus musculus. The data set can be described thus: Anti-oxotremorine activity (anticholinergic property) and reduction of tremor in mice at a dose of 10 mg/kg. In kind it is functional. The method, boiled down: (§2)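 Male CD-1 mice, food withheld 18 h, water ad libitum except during observation. Compound in 1% tragacanth given orally (10 mL/kg) to groups of 10 at 100, 30 or 10 mg/kg. Oxotremorine 0.4 mg/kg i.p. 30 min later. Salivation and tremor each scored 0-3 at 10, 20 and 30 min after oxotremorine. Mean score ±SEM.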

Data set [6] relates to Mus musculus. The data set can be described thus: Anti-oxotremorine activity (anticholinergic property) and reduction of salivation in mice at a dose of 10 mg/kg. In kind it is functional. In outline:
as §2

In data set [7] the test system is Mus musculus. The data set can be described thus: Anti-oxotremorine activity (anticholinergic property) and reduction of tremor in mice at a dose of 100 mg/kg. In kind it is functional. The method, boiled down:
as §2

For data set [8], the system named is Mus musculus. Description: Anti-oxotremorine activity (anticholinergic property) and reduction of salivation in mice at a dose of 100 mg/kg. In kind it is functional. The method, boiled down: as §2
Data set [9] concerns Mus musculus. The data set can be described thus: Anti-oxotremorine activity (anticholinergic property) and reduction of salivation in mice at a dose of 3 mg/kg. In kind it is functional.
The test system of data set [10] is Mus musculus. Description: Anti-oxotremorine activity (anticholinergic property) and reduction of tremor in mice at a dose of 3 mg/kg. In kind it is functional.

For `CC12C3CC4C5C[C@H]([C@H](C53)[C@@H]1NCCc1ccccc1)[C@@H]42` (stereo not given in full), the Mean score in data set [1] and in data set [3] was 1.3 throughout. In addition, in [2], the ED50 (commonly the dose at which the effect has come halfway, by size or by number of responders) amounted to 150 mg/kg. The LD50 (commonly the dose at which mortality reaches 50%) at 24 h in [4] is over 1000 mg/kg.

Consider `CC12C3CC4C5C[C@H]([C@H](C53)[C@@H]1NCc1ccccc1)[C@@H]42` (stereo not given in full), for which the Mean score in data set [1] and in data set [3] was 1.5 each time. In addition, the ED50 in data set [2] was 34 mg/kg. This compound gave an LD50 at 24 h in data set [4] of over 1000 mg/kg.

`N[C@H]1[C@H]2C3C4C[C@H]2[C@H]2C4CC3C21c1ccccc1` (stereo not given in full): the Mean score came out at 1.6 in [1] and 1.2 in data set [3]. Besides, the ED50 in [2] is 16 mg/kg. The same compound displayed an LD50 at 24 h in data set [4] of 681 mg/kg.

`CCN[C@H]1[C@H]2C3C4C[C@H]2[C@H]2C4CC3C21c1ccccc1` (stereo not given in full): the ED50 in data set [2] came to 14 mg/kg. Further, the Mean score in data set [5] is on record as 1.3; in [6], 1. For the same compound, the LD50 at 24 h in data set [4] was 261 mg/kg.

As to `CCCCN[C@H]1[C@H]2C3C4C[C@H]2[C@H]2C4CC3C21C` (stereo not given in full), the ED50 in [2] stood at 15 mg/kg. Moreover, the Mean score in [5] and in data set [6] was 1.2 throughout. In data set [4], this compound showed an LD50 at 24 h of 150 mg/kg.

On to `NC12CC3CC(CC(C3)C1)C2` [AMANTADINE], for which the ED50 in data set [2] amounted to 17 mg/kg. Moreover, the Mean score in data set [7] came out at 1.7; in data set [8], 1.1.

On to `CN1[C@@H]2CC[C@H]1C[C@@H](OC(=O)C(CO)c1ccccc1)C2` (stereo not given in full) [ATROPINE], for which the Mean score in [9] worked out at 0; in data set [10] it was 0.5.
